One test deals with B16. The test can be described thus: Inhibitory activity against growth of B16 mouse melanoma cell line was determined by MTT assay. The format is functional, cell-based. The gist of the method:
(§1)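 Exponentially growing cells seeded at 2 × 10^4 ~ 5 × 10^4 cells/well in RPMI-1640, drug-treated, then incubated 72 h. MTT (5 mg/mL stock) added, 4 h at 37 °C. Formazan dissolved in DMSO at rt, absorbance read at 540 nm. IC50 from plot of log drug concentration versus growth rate of treated cells.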
A general note: Formazan colour is commonly taken as a measure of viable cells.

Another test relates to BeWo. The test is described as follows: Inhibitory activity against growth of BeWO placental tumor cell line was determined by MTT assay. The conditions noted are these: Homo sapiens. The format is functional, cell-based. An outline of the steps: as §1
Test [1] deals with HT-29. The test is described as follows: Inhibitory activity against growth of HT-29 colon tumor cell line was determined by MTT assay. The conditions noted are these: Homo sapiens. The format is functional, cell-based. An outline of the steps: as §1
The subject of another test is PANC-1. The test can be described thus: Inhibitory activity against growth of PANC-1 tumor cell line was determined by MTT assay. The format is functional, cell-based. The conditions noted are these: Homo sapiens. An outline of the steps: as §1
Test [2] has as its system HT-29. The test can be described thus: Percentage of apoptotic HT-29 cells after 24 H treatment with 10 ug/mL concentration of compound. Type of test: functional, Homo sapiens. An outline of the steps: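 HT-29 cells exposed to compound at 10 μg/mL for 24 h. Apoptotic cell percentage measured by flow cytometry (FACScan). Mean ± SEM of at least three separate experiments.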

In brackets after ≈: the same amount, converted by molar mass.

One may read the IC50 as the concentration that inhibits the measured activity by half.

Take `CC(C)[C@H]1C(=O)OC[C@@H](NC(=O)c2cnc3ccccc3n2)C(=O)N[C@@H](C)C(=O)N(C)[C@H]2CS(=O)(=O)CS(=O)(=O)C[C@@H](C(=O)N1C)N(C)C(=O)[C@H](C)NC(=O)[C@H](NC(=O)c1cnc3ccccc3n1)COC(=O)[C@H](C(C)C)N(C)C2=O`: the IC50 in the test on B16, with BeWo, with HT-29 [1] and in the test on PANC-1 was above 20 µg/mL in each case.
As to `CC(C)[C@H]1C(=O)OC[C@@H](NC(=O)c2cnc3ccccc3n2)C(=O)N[C@@H](C)C(=O)N(C)[C@H]2C[S+]([O-])C[S+]([O-])C[C@@H](C(=O)N1C)N(C)C(=O)[C@H](C)NC(=O)[C@H](NC(=O)c1cnc3ccccc3n1)COC(=O)[C@H](C(C)C)N(C)C2=O` (stereo not given in full), the concentration for half-maximal inhibition (IC50) in the test with B16, in the test with BeWo, in the test with HT-29 [1] and in the test with PANC-1 was above 20 µg/mL throughout.
Regarding `CC(C)[C@@H]1NC(=O)[C@@H]2CSCSC[C@H](NC(=O)[C@H](C)NC(=O)[C@H](NC(=O)c3cnc4ccccc4n3)COC1=O)C(=O)N[C@@H](C(C)C)C(=O)OC[C@@H](NC(=O)c1cnc3ccccc3n1)C(=O)N[C@@H](C)C(=O)N2`, the 50% inhibitory concentration (IC50) with B16, in the test with BeWo, in the test with HT-29 [1] and with PANC-1 was above 20 µg/mL throughout.
In the case of `CS[C@H]1SC[C@H]2C(=O)N(C)[C@@H](C(C)C)C(=O)OC[C@@H](NC(=O)c3cnc4ccccc4n3)C(=O)N[C@@H](C)C(=O)N(C)[C@@H]1C(=O)N(C)[C@@H](C(C)C)C(=O)OC[C@@H](NC(=O)c1cnc3ccccc3n1)C(=O)N[C@@H](C)C(=O)N2C` [ECHINOMYCIN], the 50% inhibitory concentration (IC50) in the test on B16 worked out at 0.4 µg/mL (≈ 0.363 µM); in the test on BeWo, 1 µg/mL (≈ 0.908 µM); in the test on HT-29 [1], 2.2 µg/mL (≈ 2 µM); in the test on PANC-1 it was 1.8 µg/mL (≈ 1.63 µM). In addition, the Apoptotic cells in the test on HT-29 [2] worked out at 47.5%.
The like results for `CC(C)[C@H]1C(=O)OC[C@@H](NC(=O)c2cnc3ccccc3n2)C(=O)N[C@@H](C)C(=O)N(C)[C@H]2CSCSC[C@@H](C(=O)N1C)N(C)C(=O)[C@H](C)NC(=O)[C@H](NC(=O)c1cnc3ccccc3n1)COC(=O)[C@H](C(C)C)N(C)C2=O` were, in that order, 1.4 µg/mL (≈ 1.27 µM), 2.7 µg/mL (≈ 2.45 µM), 5 µg/mL (≈ 4.54 µM), 4 µg/mL (≈ 3.63 µM) and 28.9%.
Turning to `CC(C)[C@H]1C(=O)OC[C@@H](NC(=O)c2cnc3ccccc3n2)C(=O)N[C@@H](C)C(=O)N(C)[C@H]2CSC[S+]([O-])C[C@@H](C(=O)N1C)N(C)C(=O)[C@H](C)NC(=O)[C@H](NC(=O)c1cnc3ccccc3n1)COC(=O)[C@H](C(C)C)N(C)C2=O` (stereo not given in full), the IC50 in the test on B16, in the test on BeWo, in the test with HT-29 [1] and with PANC-1 was above 20 µg/mL throughout.
Turning to `CC(C)[C@@H]1NC(=O)[C@@H]2CS(=O)(=O)CS(=O)(=O)C[C@H](NC(=O)[C@H](C)NC(=O)[C@H](NC(=O)c3cnc4ccccc4n3)COC1=O)C(=O)N[C@@H](C(C)C)C(=O)OC[C@@H](NC(=O)c1cnc3ccccc3n1)C(=O)N[C@@H](C)C(=O)N2`, the 50% inhibitory concentration (IC50) with B16, with BeWo, with HT-29 [1] and in the test with PANC-1 was above 20 µg/mL each time.

The values above are taken from ChEMBL document CHEMBL1147412, “Synthesis and biological activity of new quinoxaline antibiotics of echinomycin analogues” (Bioorg Med Chem Lett, 2004).
